ChEMBL document CHEMBL1153560, “In vitro activities of doripenem and six comparator drugs against 423 aerobic and anaerobic bacterial isolates from infected diabetic foot wounds” (2008)
≈ marks a conversion by molar mass, not a printed value.

How the values were obtained:
Format in all cases: functional
[Clostridium] innocuum = Antibacterial activity against Clostridium innocuum isolated from patient with diabetic foot infection assessed as percent resistant isolates after 44 to 48 hrs by agar dilution method
Procedure, shortened: (§1)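 Agar dilution per CLSI M11-A7. Twofold drug dilutions made on the test day and added to molten agar. Replicator-applied inoculum of 10^5 CFU/spot. Drug-free control plates inoculated before and after each drug set. Incubation at 37°C for 44 to 48 h, anaerobic chamber. MIC taken as the lowest concentration giving no growth or a marked change in growth versus controls.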

[1] = test system: Corynebacterium urealyticum; test: Antibacterial activity against Corynebacterium urealyticum isolated from patient with diabetic foot infection after 48 hrs by broth microdilution method
Procedure, shortened: (§2)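 Isolates were subcultured on Trypticase soy blood agar. Broth microdilution used cation-adjusted Mueller-Hinton broth with lysed horse blood, in-house trays of twofold drug dilutions stored at −70°C. Colonies from overnight growth gave a final inoculum of about 5 × 10^5 CFU/ml. Trays were read after 18 to 24 h at 37°C, up to 48 h for some strains.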

[2] = test system: Corynebacterium amycolatum; test: Antibacterial activity against Corynebacterium amycolatum isolated from patient with diabetic foot infection assessed as percent resistant isolates after 48 hrs by broth microdilution method
Procedure, shortened: (§3)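 Isolates subcultured on Trypticase soy blood agar. Broth microdilution in cation-adjusted Mueller-Hinton broth with lysed horse blood, using in-house twofold dilution trays stored at −70°C. Inoculum from overnight colonies at about 5 × 10^5 CFU/ml final. Read after 18 to 24 h at 37°C, up to 48 h for some Corynebacterium strains.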

Anaerococcus tetradius = test: Antibacterial activity against Anaerococcus tetradius isolated from patient with diabetic foot infection after 44 to 48 hrs by agar dilution method
Procedure, shortened: (§4)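 CLSI M11-A7 agar dilution: serial twofold drug dilutions made on the test day and added to molten agar. Spots of 10^5 CFU were applied by replicator, with drug-free control plates inoculated before and after each set. Incubation was 44 to 48 h at 37°C in an anaerobic chamber. MIC was the lowest concentration giving no growth or a marked change in growth versus controls.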

[3] = test system: Staphylococcus lugdunensis; test: Antibacterial activity against Staphylococcus lugdunensis isolated from patient with diabetic foot infection assessed as percent resistant isolates after 18 to 24 hrs by broth microdilution method
Procedure, shortened: (§5)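 Aerobes subcultured on Trypticase soy blood agar, then broth microdilution in cation-adjusted Mueller-Hinton broth. Trays prepared in-house with twofold dilutions and stored at −70°C. Overnight colonies suspended to about 5 × 10^5 CFU/ml final. Read after 18 to 24 h at 37°C. QC strains included S. aureus ATCC 29213 and E. coli ATCC 25922.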

Parabacteroides merdae = test: Antibacterial activity against Parabacteroides merdae isolated from patient with diabetic foot infection after 44 to 48 hrs by agar dilution method; procedure, shortened: as §4
Finegoldia magna = test: Antibacterial activity against Finegoldia magna isolated from patient with diabetic foot infection after 44 to 48 hrs by agar dilution method; procedure, shortened: as §4
Bacteroides uniformis [4] = test: Antibacterial activity against Bacteroides uniformis isolated from patient with diabetic foot infection after 44 to 48 hrs by agar dilution method; procedure, shortened: as §4
[5] = test system: Bacteroides thetaiotaomicron; test: Antibacterial activity against Bacteroides thetaiotaomicron isolated from patient with diabetic foot infection after 44 to 48 hrs by agar dilution method; procedure, shortened: as §4
Lacrimispora sphenoides [6] = test: Antibacterial activity against Clostridium sphenoides isolated from patient with diabetic foot infection assessed as percent resistant isolates after 44 to 48 hrs by agar dilution method; procedure, shortened: as §1
[7] = test system: Clostridium malenominatum; test: Antibacterial activity against Clostridium malenominatum isolated from patient with diabetic foot infection assessed as percent resistant isolates after 44 to 48 hrs by agar dilution method; procedure, shortened: as §1
[8] = test system: Corynebacterium urealyticum; test: Antibacterial activity against Corynebacterium urealyticum isolated from patient with diabetic foot infection assessed as percent resistant isolates after 48 hrs by broth microdilution method; procedure, shortened: as §3
Porphyromonas somerae = test: Antibacterial activity against Porphyromonas somerae isolated from patient with diabetic foot infection after 44 to 48 hrs by agar dilution method; procedure, shortened: as §4
Bacteroides uniformis [9] = test: Antibacterial activity against Bacteroides uniformis isolated from patient with diabetic foot infection assessed as percent resistant isolates after 44 to 48 hrs by agar dilution method; procedure, shortened: as §1
Corynebacterium accolens = test: Antibacterial activity against Corynebacterium accolens isolated from patient with diabetic foot infection after 48 hrs by broth microdilution method; procedure, shortened: as §2
Staphylococcus aureus = test: Antibacterial activity against methicillin-sensitive Staphylococcus aureus isolated from patient with diabetic foot infection after 18 to 24 hrs by broth microdilution method
Procedure, shortened: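 Subcultured on Trypticase soy blood agar, then broth microdilution in cation-adjusted Mueller-Hinton broth. Trays were made in-house with serial twofold drug dilutions and stored at −70°C. Inoculum was colonies from overnight growth, final approximately 5 × 10^5 CFU/ml. MIC was read after 18 to 24 h at 37°C. QC strains: S. aureus ATCC 29213 and E. coli ATCC 25922.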

Bacteroides fragilis = test: Antibacterial activity against Bacteroides fragilis isolated from patient with diabetic foot infection after 44 to 48 hrs by agar dilution method; procedure, shortened: as §4
[10] = test system: Corynebacterium minutissimum; test: Antibacterial activity against Corynebacterium minutissimum isolated from patient with diabetic foot infection after 48 hrs by broth microdilution method; procedure, shortened: as §2
Anaerococcus prevotii = test: Antibacterial activity against Anaerococcus prevotii isolated from patient with diabetic foot infection assessed as percent resistant isolates after 44 to 48 hrs by agar dilution method; procedure, shortened: as §1
Lacrimispora sphenoides [11] = test: Antibacterial activity against Clostridium sphenoides isolated from patient with diabetic foot infection after 44 to 48 hrs by agar dilution method; procedure, shortened: as §4
Bacteroides ovatus = test: Antibacterial activity against Bacteroides ovatus isolated from patient with diabetic foot infection assessed as percent resistant isolates after 44 to 48 hrs by agar dilution method; procedure, shortened: as §1
Clostridium perfringens = test: Antibacterial activity against Clostridium perfringens isolated from patient with diabetic foot infection after 44 to 48 hrs by agar dilution method; procedure, shortened: as §1
[12] = test system: Clostridium malenominatum; test: Antibacterial activity against Clostridium malenominatum isolated from patient with diabetic foot infection after 44 to 48 hrs by agar dilution method; procedure, shortened: as §4
Proteus mirabilis [13] = test: Antibacterial activity against Proteus mirabilis isolated from patient with diabetic foot infection after 18 to 24 hrs by broth microdilution method
Procedure, shortened: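 Isolates were subcultured on Trypticase soy blood agar and tested by broth microdilution in cation-adjusted Mueller-Hinton broth. In-house trays of twofold drug dilutions were stored at −70°C. Overnight colonies gave a final inoculum of about 5 × 10^5 CFU/ml. Plates were read after 18 to 24 h at 37°C.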

Enterobacter cloacae = test: Antibacterial activity against Enterobacter cloacae isolated from patient with diabetic foot infection assessed as percent resistant isolates after 18 to 24 hrs by broth microdilution method; procedure, shortened: as §5
Klebsiella aerogenes = test: Antibacterial activity against Enterobacter aerogenes isolated from patient with diabetic foot infection assessed as percent resistant isolates after 18 to 24 hrs by broth microdilution method; procedure, shortened: as §5
Proteus mirabilis [14] = test: Antibacterial activity against Proteus mirabilis isolated from patient with diabetic foot infection assessed as percent resistant isolates after 18 to 24 hrs by broth microdilution method; procedure, shortened: as §5

Compound	Activity ([Clostridium] innocuum) [%]	MIC50 [1] [µg/mL]	MIC90 [1] [µg/mL]	MIC50 (Anaerococcus tetradius) [µg/mL]	MIC90 (Anaerococcus tetradius) [µg/mL]	Activity [3] [%]	MIC50 (Parabacteroides merdae) [µg/mL]	MIC90 (Parabacteroides merdae) [µg/mL]	MIC50 (Finegoldia magna) [µg/mL]	MIC90 (Finegoldia magna) [µg/mL]	MIC50 (Bacteroides uniformis [4]) [µg/mL]	MIC90 (Bacteroides uniformis [4]) [µg/mL]	MIC50 [5] [µg/mL]	MIC90 [5] [µg/mL]	Activity (Lacrimispora sphenoides [6]) [%]	Activity [7] [%]	MIC50 (Porphyromonas somerae) [µg/mL]	MIC90 (Porphyromonas somerae) [µg/mL]	Activity (Bacteroides uniformis [9]) [%]	MIC50 (Corynebacterium accolens) [µg/mL]	further results
CCC[C@@H]1C[C@@H](C(=O)N[C@@H]([C@H]2O[C@H](SC)[C@H](O)[C@@H](O)[C@H]2O)[C@H](C)Cl)N(C)C1 [CLINDAMYCIN]	23	> 64	> 64	0.125 (≈ 0.294 µM)	64 (≈ 151 µM)	13	2 (≈ 4.71 µM)	> 64	0.5 (≈ 1.18 µM)	2 (≈ 4.71 µM)	2 (≈ 4.71 µM)	> 64	2 (≈ 4.71 µM)	> 64	23	23	≤ 0.03	64 (≈ 151 µM)	20	2 (≈ 4.71 µM)	Activity [2]: 100%; Activity [8]: 100%; MIC90 (Corynebacterium accolens): > 64 µg/mL; MIC50 (Staphylococcus aureus): 0.125 µg/mL (≈ 0.294 µM); MIC90 (Staphylococcus aureus): 0.25 µg/mL (≈ 0.588 µM); MIC50 (Bacteroides fragilis): 0.5 µg/mL (≈ 1.18 µM); MIC90 (Bacteroides fragilis): 2 µg/mL (≈ 4.71 µM); MIC50 [10]: > 64 µg/mL; MIC90 [10]: > 64 µg/mL; Activity (Anaerococcus prevotii): 18%; MIC50 (Lacrimispora sphenoides [11]): 0.5 µg/mL (≈ 1.18 µM); MIC90 (Lacrimispora sphenoides [11]): 16 µg/mL (≈ 37.6 µM); Activity (Bacteroides ovatus): 20%; MIC50 (Clostridium perfringens): 1 µg/mL (≈ 2.35 µM); MIC90 (Clostridium perfringens): 1 µg/mL (≈ 2.35 µM); MIC50 [12]: 0.5 µg/mL (≈ 1.18 µM); MIC90 [12]: 16 µg/mL (≈ 37.6 µM)
C[C@@H](O)[C@H]1C(=O)N2C(C(=O)O)=C(S[C@@H]3CN[C@H](CNS(N)(=O)=O)C3)[C@H](C)[C@H]12 [DORIPENEM]	0	1 (≈ 2.38 µM)	8 (≈ 19 µM)	≤ 0.015	0.06 (≈ 0.143 µM)	0	0.25 (≈ 0.595 µM)	1 (≈ 2.38 µM)	0.06 (≈ 0.143 µM)	0.125 (≈ 0.297 µM)	0.25 (≈ 0.595 µM)	1 (≈ 2.38 µM)	0.25 (≈ 0.595 µM)	1 (≈ 2.38 µM)	0	0	≤ 0.015	0.03 (≈ 0.0713 µM)	0	0.125 (≈ 0.297 µM)	MIC50 (Proteus mirabilis [13]): 0.125 µg/mL (≈ 0.297 µM); MIC90 (Proteus mirabilis [13]): 0.25 µg/mL (≈ 0.595 µM); Activity (Enterobacter cloacae): 0%; Activity (Klebsiella aerogenes): 0%; MIC90 (Corynebacterium accolens): 0.25 µg/mL (≈ 0.595 µM); MIC50 (Staphylococcus aureus): 0.03 µg/mL (≈ 0.0713 µM); MIC90 (Staphylococcus aureus): 0.03 µg/mL (≈ 0.0713 µM); MIC50 (Bacteroides fragilis): 0.25 µg/mL (≈ 0.595 µM); MIC90 (Bacteroides fragilis): 0.25 µg/mL (≈ 0.595 µM); MIC50 [10]: 1 µg/mL (≈ 2.38 µM); MIC90 [10]: 8 µg/mL (≈ 19 µM); Activity (Anaerococcus prevotii): 0%; MIC50 (Lacrimispora sphenoides [11]): 0.06 µg/mL (≈ 0.143 µM); MIC90 (Lacrimispora sphenoides [11]): 1 µg/mL (≈ 2.38 µM); Activity (Bacteroides ovatus): 0%; MIC50 (Clostridium perfringens): ≤ 0.015 µg/mL; MIC90 (Clostridium perfringens): 0.03 µg/mL (≈ 0.0713 µM); MIC50 [12]: 0.06 µg/mL (≈ 0.143 µM); MIC90 [12]: 1 µg/mL (≈ 2.38 µM); Activity (Proteus mirabilis [14]): 0%
